Data as given in PubChem BioAssay.
Inconclusive results are not listed.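 The calls were made as follows, unless noted: active = viability at or below 27.92% in each of two runs, the all-compound median minus 4 SD; inconclusive = no clear call, values can overlap the other calls; inactive = the rest.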

Tests used:
[1] = S. cerevisiae growth inhibition in permissive medium (OD615), pilot counter-assay for S. cerevisiae lifespan shortening project, permissive growth control (AID 705;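 active = growth inhibition above 25% in both replicates, a cutoff set 3 SD above the mean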); conditions: OD615, 24 h, at 10 µM, hits give high values
Procedure, shortened: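 System: S. cerevisiae with engineered DeaD lifespan system. Medium: SC raffinose/galactose permissive medium. Doses: single compound dose of 10 µM, 0.25% DMSO final. Schedule: 24 h exposure, 30 °C. Measured by: OD615 turbidity read. Read-out: growth inhibition.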

[2] = S. cerevisiae growth inhibition in restrictive medium, OD615, pilot screen, restrictive growth control, yeast lifespan reduction project (AID 706;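 active = growth inhibition above a set limit, 3 SD over mean compound inhibition, in both replicates, cut at about 43% in these data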;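 also: modified DeaD lifespan yeast strain shifted to restrictive glucose medium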); conditions: OD615, 48 h, at 10 µM, hits give high values
Procedure, shortened: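 Assay system – genetically modified Saccharomyces cerevisiae, DeaD replicative lifespan assay strain · Medium – CSMM-D glucose medium · Doses – 10 µM compound, 0.25% DMSO · Times – 4 h pre-incubation, 48 h exposure at 30 °C · Signal – optical density at 615 nm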

[3] = doxorubicin toxicity protection in MRP-1 cells – H69AR cells, CellTiter-Glo, duplicate, MRP-1 activator project, pilot screen (AID 807;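 active = viability increase at or above a cutoff of the median across tested compounds plus 3 SD, cut at about 8.5% in these data, passing the limit was not always enough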;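 also: compound pretreatment 18-22 h then 72 h combined with doxorubicin; 0% = doxorubicin alone and 100% = vehicle without doxorubicin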); conditions: H69AR viability with doxorubicin, CellTiter-Glo luminescence; at 10 µM; hits give high values
[4] = viability of HCT116 without oncogenic beta-catenin – human colon tumor cells, pilot screen (AID 823;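 active = cell viability at or below a set limit in both duplicate runs, the limit being the all-compound median minus 4 SD, cut at about 23% in these data, passing the limit was not always enough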;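 also: 0% = wells killed by 20 µM Hyamine and 100% = untreated DMSO cell wells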); conditions: HCT116 beta-catenin knockout viability, CellTiter-Glo, 60 h; at 10 µM; hits give low values
[5] = viability of PTEN-null HCT116 cells – cell-based, HCT116 clonal line, CellTiter-Glo, pilot screen (AID 824); conditions: HCT116 PTEN-deleted viability, 60 h, at 10 µM, hits give low values;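 also: 0% = 20 µM Hyamine control and 100% = vehicle cell control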
[6] = RAM pathway blockade in budding yeast – dse1pr::URA3 reporter, 5-FOA selection, pilot screen (AID 869;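 active = inhibition over a set limit, the all-compound mean plus 3 SD, in both replicate runs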;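 also: 0% = DMSO wells with no growth and 100% = 10 µM 1-NA-PP1 with full growth; RAM network block rescues cells from 5-FOA so hits raise OD615 growth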); conditions: S. cerevisiae dse1pr::URA3 5-FOA growth, OD615, 2 d; at 10 µM; hits give high values; strain carries analog-sensitive mutant Cbk1 kinase
[7] = RAM signaling pathway blockade in yeast – S. cerevisiae, Pdr1DBD-CYC8 efflux-inhibited sensitized strain, primary screen (AID 1298;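 active = RAM network inhibition above 8.4% in each of two replicates, 3 SD over the compound average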;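 also: 0% = DMSO untreated cells without growth and 100% = 10 µM 1-NA-PP1 full growth; higher means more yeast growth rescued from 5-FOA killing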); conditions: S. cerevisiae cbk1-as DSE1-URA3 strain, 5-FOA growth OD615, 2 d; at 50 µM; hits give high values

COc1ccc(NC(=O)Nc2nnc(N3CCC(C)CC3)s2)cc1OC
inactive: growth inhibition [1] -8.13% | growth inhibition [2] -23% | viability increase [3] -4.49% | viability [4] 107% | viability [5] 98.1% | inhibition [6] 1.59% | RAM network inhibition [7] 1.42%

CCN(CC)C(=O)C1CCN(S(=O)(=O)c2ccc(C3CNC(=O)C3)cc2)CC1 (stereo not drawn)
inactive: growth inhibition [1] 3.76% | growth inhibition [2] -0.015% | viability increase [3] 0.02% | viability [4] 99.9% | viability [5] 106% | inhibition [6] 1.81% | RAM network inhibition [7] 2.47%

Cc1cc(C)cc(Nc2cc(C)nc3nc(C)nn23)c1
inactive: growth inhibition [1] -3.56% | growth inhibition [2] 11.6% | viability increase [3] -2.41% | viability [4] 95.9% | viability [5] 90.8% | inhibition [6] 1.87% | RAM network inhibition [7] -0.26%

Cc1nn(C)c(C)c1S(=O)(=O)N(CC(=O)Nc1nccs1)c1ccc(C(C)C)cc1
inactive: growth inhibition [1] -0.91% | growth inhibition [2] -7.29% | viability increase [3] -4.04% | viability [4] 99% | viability [5] 90.5% | inhibition [6] 2.3% | RAM network inhibition [7] 2.72%

Cn1cc(SCC(=O)Nc2ccc3c(c2)OCO3)c2ccccc21
inactive: growth inhibition [1] -6.75% | growth inhibition [2] -9.39% | viability increase [3] -2.72% | viability [4] 100% | viability [5] 92.9% | inhibition [6] 1.69% | RAM network inhibition [7] 2.23%

O=C(Cn1cnc2ccccc2c1=O)N(Cc1ccco1)c1ccc(O)cc1
inactive: growth inhibition [1] -4.45% | growth inhibition [2] -19.6% | viability increase [3] -1.76% | viability [4] 92% | viability [5] 89.8% | inhibition [6] 0.94% | RAM network inhibition [7] -0.26%

O=C(NCCN1CCN(c2ccccc2F)CC1)C1CCCN(S(=O)(=O)c2cnc[nH]2)C1 (stereo not drawn)
inactive: growth inhibition [1] 5.84% | growth inhibition [2] 3.21% | viability increase [3] -1.19% | viability [4] 104% | viability [5] 98% | inhibition [6] 2.38% | RAM network inhibition [7] 0.68%

CCOC(=O)c1ccc(NCn2c(=O)oc3ccccc32)cc1
inactive: growth inhibition [1] -8.51% | growth inhibition [2] -15.7% | viability increase [3] -4.09% | viability [4] 88.5% | viability [5] 87.6% | inhibition [6] -0.385% | RAM network inhibition [7] -0.1%

CCS(=O)(=O)Nc1cc(-c2nc3cccnc3s2)ccc1C
inactive: growth inhibition [1] -6.48% | growth inhibition [2] 12.5% | viability increase [3] -3.94% | viability [4] 100% | viability [5] 82.8% | inhibition [6] 1.89% | RAM network inhibition [7] 5.32%

CCCSc1nnc2nc(C)cc(C)n12
inactive: growth inhibition [1] -2.7% | growth inhibition [2] 1.39% | viability increase [3] -0.95% | viability [4] 103% | viability [5] 101% | inhibition [6] 2% | RAM network inhibition [7] -0.46%

C=C(C)CSc1nc2c(c(=O)[nH]c(=O)n2C)n1Cc1ccccc1
inactive: growth inhibition [1] -16.7% | growth inhibition [2] -22.9% | viability increase [3] 3.2% | viability [4] 83.8% | viability [5] 78.3% | inhibition [6] 2.96% | RAM network inhibition [7] 7.74%

Cc1nc(SC(C)C)[nH]c(=O)c1Cc1ccccc1
inactive: growth inhibition [1] -14.9% | growth inhibition [2] -4.47% | viability increase [3] -0.89% | viability [4] 98.4% | viability [5] 91.8% | inhibition [6] 1.1% | RAM network inhibition [7] 3.52%

Cc1cccc(-n2ccnc2SCC(=O)Nc2nnc(C)s2)c1
inactive: growth inhibition [1] -5.12% | growth inhibition [2] 20.3% | viability increase [3] -4.56% | viability [4] 76.9% | viability [5] 72.8% | inhibition [6] 1.13% | RAM network inhibition [7] 6.22%

Cc1noc(C(=O)Nc2sc3c(c2C#N)CCC3)c1Cl
inactive: growth inhibition [1] -6.86% | growth inhibition [2] 2.54% | viability increase [3] -1.69% | viability [4] 65.8% | viability [5] 55.6% | inhibition [6] 1.84% | RAM network inhibition [7] 2.59%

Cc1cccc(-n2ncc3c(N4CCC(C)CC4)ncnc32)c1
inactive: growth inhibition [1] -5.82% | growth inhibition [2] 10.6% | viability increase [3] 4.21% | viability [4] 81.4% | viability [5] 82.9% | inhibition [6] -0.31% | RAM network inhibition [7] 1.32%

Cc1ccc(-c2nnc(SCC(=O)Nc3ccccc3F)o2)cc1
inactive: growth inhibition [1] -11.9% | growth inhibition [2] 2.46% | viability increase [3] -0.16% | viability [4] 41.8% | viability [5] 37.8% | inhibition [6] 4.38% | RAM network inhibition [7] 5.9%

CC(NC(=O)c1ccco1)C(c1cccs1)N1CCN(c2ccccc2)CC1 (stereo not drawn)
inactive: growth inhibition [1] -5.64% | growth inhibition [2] -18.3% | viability increase [3] -1.36% | viability [4] 87.7% | viability [5] 81.2% | inhibition [6] 1.74% | RAM network inhibition [7] 5.06%

CS(=O)(=O)c1ccc(C(=O)NC2CCOC2=O)cc1 (stereo not drawn)
inactive: growth inhibition [1] -2.63% | growth inhibition [2] -3.86% | viability increase [3] -1.85% | viability [4] 102% | viability [5] 97.6% | inhibition [6] -0.295% | RAM network inhibition [7] 4.25%

COc1ccc(CCN2CC(C#N)=C3c4cc(OC)c(OC)cc4CCN3C2)cc1OC
inactive: growth inhibition [1] -2.16% | growth inhibition [2] 3.84% | viability increase [3] -4.7% | viability [4] 99.5% | viability [5] 95.4% | inhibition [6] -0.455% | RAM network inhibition [7] -0.37%

COC(=O)C1CCCN1C(C(=O)NC1CCCCC1)c1ccc(Cl)cc1 (stereo not drawn)
inactive: growth inhibition [1] -15.1% | growth inhibition [2] -2.47% | viability increase [3] 1.72% | viability [4] 82.7% | viability [5] 74.9% | inhibition [6] 0.02% | RAM network inhibition [7] 2.27%

Cc1ccc(NS(=O)(=O)c2ccc3c(c2)oc(=O)n3C)cc1F
inactive: growth inhibition [1] -11% | growth inhibition [2] -10.8% | viability increase [3] 0.32% | viability [4] 89.1% | viability [5] 86.1% | inhibition [6] 1.1% | RAM network inhibition [7] 3.85%

CC(NC(=O)c1cccnc1)C(c1cccs1)N1CCN(C)CC1 (stereo not drawn)
inactive: growth inhibition [1] -4.91% | growth inhibition [2] 5.15% | viability increase [3] 0.3% | viability [4] 98.2% | viability [5] 95% | inhibition [6] 0.955% | RAM network inhibition [7] 4.79%

CC(=O)NC(CCS(C)(=O)=O)C(=O)Nc1cccc(Cl)c1Cl (stereo not drawn)
inactive: growth inhibition [1] -2.35% | growth inhibition [2] -13.9% | viability increase [3] -4.63% | viability [4] 101% | viability [5] 97% | inhibition [6] 2.29% | RAM network inhibition [7] -0.83%

COc1ccc(NC2c3ccccc3C(=O)N2Cc2ccco2)cc1OC (stereo not drawn)
inactive: growth inhibition [1] 6.53% | growth inhibition [2] 6.86% | viability increase [3] -3.63% | viability [4] 97.5% | viability [5] 89.7% | inhibition [6] 0.985% | RAM network inhibition [7] 3.72%
